Screens: PubChem BioAssay, The Scripps Research Institute Molecular Screening Center
An excerpt weighted towards active compounds, which were near 4.5% of everything screened.
TAAR1 agonist = human TAAR1 agonism | Q96RJ0 | CHO RD-HGA16 TAAR1, Fluo-8 calcium fluorescence; vehicle wells 0%, saturating PEA agonist 100% | 360,000 tested, 0.99% active | activation, % at 3 µM;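 active = activation above the mean activation of all test compounds in the run plus 3 SD, cut at about 38% in these data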
Target sequence (Q96RJ0 whole entry, looked up): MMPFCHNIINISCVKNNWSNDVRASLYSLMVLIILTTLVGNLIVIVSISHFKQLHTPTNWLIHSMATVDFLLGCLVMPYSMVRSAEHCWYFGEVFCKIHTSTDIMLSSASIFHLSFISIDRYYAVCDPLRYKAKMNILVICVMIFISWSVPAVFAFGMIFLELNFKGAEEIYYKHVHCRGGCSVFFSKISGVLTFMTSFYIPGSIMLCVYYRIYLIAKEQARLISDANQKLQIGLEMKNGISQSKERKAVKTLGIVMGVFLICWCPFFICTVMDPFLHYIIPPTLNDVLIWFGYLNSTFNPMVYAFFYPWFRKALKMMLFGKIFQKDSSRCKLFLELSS
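System: CHO-derived RD-HGA16 cells with stable Gα16 and human TAAR1 / Times: 17-24 h plating, Fluo-8 75 min 37 °C, 30 min RT / Technique: calcium-sensitive Fluo-8 signal, excitation 470-495, emission 515-575 nm / Measure: % activation relative to PEA EC100 response / Benchmarks: DMSO and PEA EC100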
CHO parental Ca = counter-screen for OX1R antagonists: effect in parental CHO cells; 330,000 tested, 0.63% active; AID 463079; inhibition, % at 5.6 µM; parental CHO-K1, ATP-induced calcium, Fluo-8 fluorescence;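 active = inhibition above that plate's mean sample inhibition plus 3 SD, cut at about 26% in these data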;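 note: 0% = ATP-challenged DMSO wells and 100% = DMSO wells without ATP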
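Test system: untransfected parental CHO cell line; also added: ATP stimulus; dosing: 5.6 µM, single dose; signal: calcium-sensitive Fluo-8 fluorescence; measure: percent inhibition of ATP-evoked calcium rise, normalized to controls; benchmarks: low control ATP plus DMSO, high control DMSO only; replication: one well per compound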
OX1R antag-1 = OX1R (human) antagonism. 330,000 tested, 1.8% active. inhibition, % at 6.6 µM. O43613. OX1R-expressing cells, FRET antagonist read-out; in the data active = inhibition mostly above about 38%, no sharp cut-off; inactive = mostly below about 40%;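 note: 0% = agonist challenge alone and 100% = reference antagonist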
TAAR1 antag = antagonists of human TAAR1 | Q96RJ0 | CHO RD-HGA16 TAAR1, Fluo-8 calcium fluorescence, antagonist | inhibition, % at 3 µM | 360,000 tested, 1.5% active;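 active = inhibition above a per-plate cutoff, the mean inhibition of test compounds on that plate plus 3 SD, cut at about 49% in these data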;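 note: 0% = DMSO plus EC80 beta-PEA response and 100% = DMSO alone without agonist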
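System: CHO RD-HGA16 cells bearing hTAAR1. Reagent: EC80 β-phenethylamine stimulus. Schedule: seeding 17-24 h prior, 75-min 37 °C, 30-min RT dye loading. Signal: Fluo-8 intracellular calcium dye fluorescence, real-time kinetic reads. Read-out: % inhibition from peak post-agonist over basal fluorescence ratio. Benchmarks: vehicle wells and EC80 agonist wells. Replicates: n of 1.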
OX1R antag-2 = human HCRTR1 antagonism. O43613. CHO/OX1R cells, Fluo-8 calcium fluorescence, orexin A. inhibition, % at 5 µM. 330,000 tested, 0.43% active;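 active = inhibition above its plate's threshold, mean inhibition of all tested compounds on the plate plus 3 SD, cut at about 37% in these data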;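 note: 0% = orexin A challenge wells and 100% = SB-334867-A antagonist wells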
GPR7 antagonist = blocks human GPR7 receptor signaling; inhibition, % at 4.4 µM; P48145; 290,000 tested, 1.1% active; GPR7-expressing cells, fluorescence antagonist assay; in the data active = inhibition above about 16%, passing the limit was not always enough;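 note: cells stimulated with the agonist NPW; 0% = agonist with vehicle and 100% = vehicle without agonist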
Target sequence (P48145 whole entry, looked up): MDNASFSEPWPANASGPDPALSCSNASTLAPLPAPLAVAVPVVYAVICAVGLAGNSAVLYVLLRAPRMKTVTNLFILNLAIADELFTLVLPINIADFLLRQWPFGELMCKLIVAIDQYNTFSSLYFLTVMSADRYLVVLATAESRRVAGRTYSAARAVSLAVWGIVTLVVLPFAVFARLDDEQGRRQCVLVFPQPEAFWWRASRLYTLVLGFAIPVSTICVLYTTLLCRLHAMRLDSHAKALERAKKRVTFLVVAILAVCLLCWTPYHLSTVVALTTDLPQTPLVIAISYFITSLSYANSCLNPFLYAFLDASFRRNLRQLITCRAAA
* hit, by the source's call; / = no result given.

SMILES | TAAR1 agonist | CHO parental Ca | OX1R antag-1 | TAAR1 antag | OX1R antag-2 | GPR7 antagonist
O=C(O)C1(c2ccc(Cl)cc2)CCC1 | 0 | 7 | 8 | 2 | -4 | -13
C=C[C@@H]1C2=CCOC(=O)C2=CO[C@H]1O[C@@H]1O[C@H](CO)[C@@H](O)[C@H](O)[C@H]1O | 0 | 1 | 3 | 17 | 3 | /
COC(=O)C1=C(c2ccccc2)C[C@@H]2CC[C@H]1N2C(=O)NCCCOC(C)C | 6 | -13 | 17 | 7 | -9 | /
CCCCn1c(=O)c(C(=O)Nc2ncccc2C)c(O)c2ccccc21 | 55* | -11 | -1 | 7 | -19 | -16
O=c1[nH]c2ccccc2n1C1CCN(C(c2cc3ccccc3o2)c2nnnn2-c2ccc3c(c2)OCCO3)CC1 (stereo not given) | 16 | / | / | 66* | / | /
CCN1CCN(S(=O)(=O)c2ccc(Cl)c(C(=O)Nc3ccc(C(=O)N(CC)CC)cc3)c2)CC1 | 3 | -17 | 7 | -24 | 4 | -5
COc1ccc(OCC(=O)N2CCN(Cc3nc4cc([N+](=O)[O-])ccc4n3C)CC2)cc1 | 6 | -6 | 15 | -4 | -16 | -11
Cc1ccc(C[n+]2c(-c3ccc(C)cc3)cc(-c3ccc(C)cc3)cc2-c2ccc(C)cc2)cc1 | / | 98* | -5 | / | 96* | /
COc1ccc(-n2c(/C=C/c3ccc(O)c(O)c3)nc3ccccc3c2=O)cc1 | 11 | -12 | 7 | 50* | 2 | -10
COC(=O)C1=C(c2ccc(OCc3ccccc3)cc2)C[C@@H]2CC[C@H]1N2C(=O)NCc1cccc(OC)c1 | 14 | -1 | 8 | 24 | 22 | /
CCCNC(=O)Cn1cnc2sc(C(=O)N3CCC4(CC3)OCCO4)c(C)c2c1=O | 1 | 4 | 4 | -13 | -18 | -12
CCOC(=O)[C@]12Cc3cc(Cl)ccc3[C@H]1N(C1CCCCC1)C(=O)c1cc(OC)ccc12 | 2 | / | / | 63* | / | /
NNc1n[nH]c(=S)n1N | -1 | 5 | 61* | -28 | 5 | -5
Cc1cccc(N2C(=O)NC(=O)/C(=C\c3cccn3-c3ccc(Cl)cc3)C2=O)c1 | 56* | -8 | 9 | 37 | -16 | -4
CC1CN(c2ccc([N+](=O)[O-])c3cccnc23)CC(C)N1 (stereo not given) | -1 | 5 | 79* | -13 | -24 | -2
CCCC[C@@H](C)C[C@@H](C)C(=O)N(C)[C@@H](CC(C)C)C(=O)N[C@H](C(=O)N(C)[C@H](C(=O)N1C[C@@H](O)C[C@H]1C(=O)N1C(=O)C=C[C@@H]1C)C(C)C)C(C)OC(C)=O (stereo not given in full) | / | -24 | 52* | / | -22 | /
O=c1[nH]c2ccccc2n1C1CCN(C(c2cccc3ccccc23)c2nnnn2-c2ccc3c(c2)OCCO3)CC1 (stereo not given) | 18 | / | / | 45 | / | /
Cc1cccc(N2C(=O)NC(=O)/C(=C\C=C\c3ccco3)C2=O)c1 | 44* | -5 | 19 | 22 | -10 | -11
O=c1[nH]c2ccccc2n1C1CCN(C(c2cccs2)c2nnnn2Cc2ccccc2)CC1 (stereo not given) | 9 | / | / | 33 | / | /
CCOC(=O)C1(c2ccccc2)CCN(CCC(=O)Nc2cccc(Br)c2)CC1 | 17 | / | / | 50* | / | /
CC1=NN=C(c2ccc(N)cc2)c2cc3c(cc2C1)OCO3 | 8 | -1 | 13 | -37 | -30 | /
C[C@H](CO)N1C[C@H](C)[C@@H](CN(C)C(=O)Oc2ccc3ccccc3c2)OCc2cnnn2CCCC1=O | -1 | / | / | -3 | / | /
CCCCn1c(=O)c(C(=O)Nc2ccccc2S(N)(=O)=O)c(O)c2ccccc21 | 4 | -21 | 35* | -13 | -11 | -7
O=C(C1CCCN(S(=O)(=O)c2cccc3nsnc23)C1)N1CCC2(CC1)OCCO2 (stereo not given) | 1 | -12 | 41* | 6 | -14 | 1
CC(=O)N1CCN(c2ccc([N+](=O)[O-])cc2C=C2C(=O)NC(=O)NC2=O)CC1 | 2 | -4 | 64* | 1 | 1 | -7
SMILES | TAAR1 agonist | CHO parental Ca | OX1R antag-1 | TAAR1 antag | OX1R antag-2 | GPR7 antagonist
COc1ccc(CCNCc2sccc2C)cc1OC | 1 | 5 | 29 | -9 | -35 | 3
CCC(COC(=O)NC)NC(=O)Oc1cccc(C)c1 (stereo not given) | 9 | 4 | 6 | 15 | 4 | -1
NC1=Nc2ccccc2Oc2ccccc21 | 40* | -15 | 15 | 16 | -44 | -4
CS(=O)(=O)c1ccc(C2=C(CNC(=O)c3cccnc3)[C@H]3CC[C@@H](C2)N3Cc2ccccc2)cc1 | 0 | / | / | -3 | / | /
CCNCCNc1ccc([N+](=O)[O-])c2cccnc12 | 1 | -15 | 42* | -20 | -16 | -4
COC(=O)C1=C(c2ccc(C(C)=O)cc2)C[C@@H]2CC[C@H]1N2C(=O)NCCOc1ccccc1Cl | 7 | -20 | 9 | -4 | -37 | /
CNCC(O)c1cccc(OC(=O)c2ccccc2C)c1 (stereo not given) | 12 | -27 | -10 | -4 | -27 | 24*
O=[N+]([O-])c1ccc(N(CCO)CCO)c2c1no[n+]2[O-] | 6 | / | / | -1 | / | /
CCN1C(=O)C(=Cc2ccc(N3CCOCC3)o2)C(=O)N(CC)C1=S | 40* | 4 | 9 | -2 | 6 | 2
Cc1c(N=Nc2c(O)n(-c3ccc(Br)cc3)c(=O)[nH]c2=O)c(=O)n(-c2ccccc2)n1C | 11 | -2 | 66* | -9 | -16 | -21
CCN(CC)C(=O)c1ccc(NC(=O)c2ccc(-n3cncn3)c([N+](=O)[O-])c2)cc1 | 0 | -5 | 64* | -11 | -15 | /
COC1CC2C=C(C)C=CC=CC(=O)NC(c3ccccc3)CC=CCCC(O)CC(=O)C2=C1O (stereo not given) | 7 | / | / | 84* | / | /
C=C1C(C)C2C(Cc3ccccc3)NC(=O)C23C(OC(C)=O)C=CC(C)(O)CC(C)CC=CC3C1O (stereo not given) | 0 | / | / | -7 | / | /
CCN(CC)S(=O)(=O)c1ccc(C)c(NCC(=O)Nc2ccc(C#N)c(Cl)c2)c1 | 14 | 56* | 17 | 26 | 33 | 4
COC(=O)C1=C(c2cccc(OC)c2OC)C[C@@H]2CC[C@H]1N2C(=O)NCc1ccc(C(F)(F)F)cc1 | 0 | -20 | 39 | -5 | -20 | /
Cc1ccc(-c2cc(-c3ccccc3)cc(-c3ccccc3)[n+]2-c2ccc(C(=O)O)cc2)cc1 | 6 | -2 | 27 | 13 | -6 | /
[O-]c1ccccc1-[n+]1c(-c2ccccc2)cc(-c2ccccc2)cc1-c1ccccc1 | 3 | 48* | 16 | 29 | 45 | /
CC(C)[C@]12CC(=O)[C@H](C)[C@H]1C2 | 0 | -8 | -1 | -22 | -7 | /
C[C@]12CC[C@H](O)CC1=CCC1C2CC[C@@]2(C)C1C[C@@H]1CC(=O)O[C@@H]12 (stereo not given in full) | 4 | -3 | 15 | 8 | -22 | /
COc1cc(/C=C/c2nc3ccccc3c(=O)n2-c2ccc(O)cc2)ccc1O | 16 | 0 | -1 | 67* | 5 | 1
CCOC1=C(N2CC2)C(=O)C(OCC)=C(N2CC2)C1=O | 0 | / | / | 21 | / | /
